# Compound activity from PubChem.
# Compounds with a hit are over-represented: about 1.6% of the library has one in this group of screens.
# RBBP9 inh – blocks human serine hydrolase RBBP9; O75884; recombinant RBBP9, FP-Rh probe fluorescence polarization; inhibition, % at 7.94 µM; actives 0.2% (n = 220,000); AID 1515;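 active means inhibition above the campaign mean of all tested compounds plus 3 SD, cut at about 14% in these data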;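 further: plate controls were DMSO wells with RBBP9 for no effect and wells lacking RBBP9 protein for full effect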
#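 Test system: recombinant human RBBP9; Timing: 30 min then 45 min, 25 °C; Detection: fluorescence polarization; Control set: RBBP9 with DMSO as uninhibited control, no-protein wells as full inhibition; Compound dosing: one concentration, 7.94 µM nominal, 0.794% DMSO; Probe or stimulus: FP-Rh activity-based probe, 375 nM before mixing.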
# MLLE-PAM2 inh – blocks PAM2 peptide binding to the PABP1 MLLE domain; P11940; GST-MLLE / FITC-PAM2 fluorescence polarization; inhibition, % at 20 µM; actives 0.36% (n = 360,000); AID 588489; in the data active means inhibition above about 35%, passing the limit was not always enough;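 further: plate controls were DMSO wells with GST-MLLE for no effect and wells lacking GST-MLLE protein for full effect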
# Target sequence (P11940 whole entry, looked up, the tested form may be a part): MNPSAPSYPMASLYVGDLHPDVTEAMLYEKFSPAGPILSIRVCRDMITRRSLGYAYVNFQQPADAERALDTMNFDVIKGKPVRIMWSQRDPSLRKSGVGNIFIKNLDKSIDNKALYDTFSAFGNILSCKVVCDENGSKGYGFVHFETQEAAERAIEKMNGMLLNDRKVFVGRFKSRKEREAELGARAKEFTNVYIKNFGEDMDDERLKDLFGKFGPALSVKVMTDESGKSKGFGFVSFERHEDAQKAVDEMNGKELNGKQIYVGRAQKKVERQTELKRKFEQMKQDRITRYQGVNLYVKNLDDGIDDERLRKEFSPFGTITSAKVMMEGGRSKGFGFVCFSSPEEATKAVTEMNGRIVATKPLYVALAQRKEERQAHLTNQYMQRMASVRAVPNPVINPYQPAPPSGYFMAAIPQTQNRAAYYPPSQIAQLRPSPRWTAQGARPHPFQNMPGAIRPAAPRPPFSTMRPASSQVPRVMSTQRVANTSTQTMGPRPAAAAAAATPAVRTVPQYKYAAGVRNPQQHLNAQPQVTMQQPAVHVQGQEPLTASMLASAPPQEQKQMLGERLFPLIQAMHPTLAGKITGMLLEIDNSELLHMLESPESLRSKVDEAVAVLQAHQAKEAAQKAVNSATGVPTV
# TCR CD3 inh – blocks the human TCR-CD3 interaction. TAMRA-labeled TCR probe fluorescence, biochemical. inhibition, % at 9.4 µM. actives 0.37% (n = 360,000). AID 651800; in the data active means inhibition above about 19%;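 further: recombinant mutant TCR 2C K166C tagged with TAMRA read by polarization; 0% = receptor in buffer alone and 100% = receptor with positive control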
# PABP polyA inh – blocks human PABP binding to poly(A) RNA | P11940 | fluorescence polarization | calls only at 35 µM | actives 1% (n = 290,000);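 further: calls also rest on retests at 20 µM and on dose response follow-up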
# eIF4H FP inh – inhibitors of RNA binding by human eIF4H. actives 0.94% (n = 290,000). eIF4H fluorescence polarization binding assay. Q15056. AID 2012. inhibition, % at 35 µM;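 further: calls also rest on retests at 20 µM and on dose response follow-up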
# BSA probe FL – BSA probe counter-screen for TCR-CD3 inhibitors | TAMRA-labeled BSA probe fluorescence counterscreen | shares compounds with TCR CD3 inh | inhibition, % at 9.4 µM | actives 10% (n = 1,200); in the data active means inhibition above about 23%;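 further: 0% = buffer low control and 100% = reference high control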
# TCR-CD3 inh conf – confirmation of human TCR-CD3 interaction inhibitors; TAMRA-labeled TCR probe fluorescence binding assay; inhibition, % at 9.4 µM; actives 48% (n = 1,200); AID 652036; shares compounds with TCR CD3 inh; in the data active means inhibition above about 19%
# * marks the source's active call; other numbers are inactive results; i = inactive; ? = inconclusive; . = no result given; + = active, no number. Unless noted, how the calls were made is not given here.
SMILES,RBBP9 inh,MLLE-PAM2 inh,TCR CD3 inh,PABP polyA inh,eIF4H FP inh,BSA probe FL,TCR-CD3 inh conf
COc1ccc(NC(=O)CN(C)C(=O)/C=C/c2cn(-c3ccccc3)nc2-c2ccc(C)cc2)cc1,.,-25,32*,.,.,2,6
N#Cc1ccc(CC(=O)c2ccccc2)[nH]c1=O,.,9,60*,.,.,16,9
COC(=O)[C@@]12C[C@@H](CC(=O)NCCCCc3ccccc3)C(=O)N(Cc3ccc4c(c3)OCO4)C1=CCC(C)(C)C2,.,.,-9,.,.,.,.
O=c1nc2c(O)cccn2c2c1c(=O)[nH]c1ccccc12,-5,113,54*,i,80,-11,13
CC(=O)Oc1cc(C(=O)OCC(=O)N2CCc3ccccc3C2)cc(OC(C)=O)c1OC(C)=O,.,-8,45*,.,.,-18,15
CC(C)c1ccc(N=c2c([N+](=O)[O-])nn(-c3ccc4c(c3)OCCO4)n2O)cc1,-3,3,-2,i,-6,.,.
Cn1c(=O)c(N)c2c3c(c(Br)ccc31)C(=O)c1ccccc1-2,0,i,32*,?,?,18,23*
O=C1N/C(=C/c2cccn2-c2ccc(F)cc2)C(=O)N1Cc1ccccc1F,-7,-13,-1,i,-6,.,.
COc1ccc(/C=C2\SC(=S)N(CCCC(=O)NNC(=O)c3ccccc3O)C2=O)cc1,-3,8,31*,i,-8,-14,22*
Cc1cc(C)cc(NC(=O)C(OC(=O)c2ccc(NC(=O)CC#N)cc2)c2ccccc2)c1 (stereo not given),.,-27,27*,.,.,-6,10
Nc1ccc2nc3c(=O)n(CCc4ccccc4)c(=O)[nH]c3nc2c1,4,i,27*,?,?,26*,21*
COc1cc(/C=N/NC(=O)COc2ccc(Cl)cc2)ccc1OS(=O)(=O)c1ccc(C)cc1,-34,-5,57*,i,-14,13,36*
CCCCCCC12C(=Cc3cc4c(cc31)OCCO4)c1cc(OC)c(OC)cc1C(CC(=O)O)N2C(=O)OC (stereo not given),.,.,-4,.,.,.,.
COc1cccc(CNC(=O)[C@H]2CCCN2)c1,.,.,1,.,.,.,.
C[C@H]1[C@H](c2ccccc2)Oc2cccc(NCCc3ccccc3)c2S(=O)(=O)N1Cc1cccc(Cl)c1,.,.,6,.,.,.,.
NS(=O)(=O)c1ccc(NC(=O)c2cccc(N3C(=O)c4ccccc4C3=O)c2)cc1,.,-28,25*,i,-21,-1,30*
CNC(=S)N/N=C/c1cc(Br)cc(Br)c1O,-10,23,40*,i,14,-12,36*
CCCCn1nnnc1SCC(=O)N1CCCC1,0,1,21*,i,-16,4,3
CCc1c(C)sc(NC(=O)c2cc(C)on2)c1C#N,-3,18,2,i,5,.,.
Cc1cccc(NC(=S)N/N=C2/CCCCc3ccccc32)c1,-10,34,-3,i,12,.,.
Cc1c(N2C(=O)/C(=C/c3ccccc3)SC2=S)c(=O)n(-c2ccccc2)n1C,-5,24,-4,i,-4,.,.
CN(CCO)C(=O)c1nc[nH]c1C(=O)N1CCN(c2ccccc2)CC1,.,.,0,.,.,.,.
COc1cccc(NC(=O)CN(C)CC(=O)NCc2ccco2)c1,.,-19,3,.,.,.,.
COc1ccc(S(=O)(=O)Nc2cc(SCC(=O)O)c(O)c3ccccc23)cc1,.,38,5,i,13,.,.
COc1cc([N+](=O)[O-])cc(/C=N/NC(=O)c2cc(C)nc3ccccc23)c1O,-6,-65,24*,i,2,-6,23*
SMILES,RBBP9 inh,MLLE-PAM2 inh,TCR CD3 inh,PABP polyA inh,eIF4H FP inh,BSA probe FL,TCR-CD3 inh conf
COc1ccc(NC(=O)C2CC(=O)N(c3ccc(C)cc3)C2)cc1S(=O)(=O)N1CCCCC1 (stereo not given),.,7,-7,.,.,.,.
C=CCN1C=C(C(=O)OCC)C(=O)CC1,.,.,-6,.,.,.,.
C[C@@H]1CN(S(=O)(=O)C(C)(C)C)[C@@H](CCO)/C1=C\CCO,.,.,-5,.,.,.,.
COCc1cc(N2CCN(C(=O)OC(C)(C)C)C[C@@H]2C)ccc1N1CCN(Cc2ccccc2)[C@@H](C)C1,.,.,2,.,.,.,.
Cc1cc(O)cc(=O)n1-c1cc(C(F)(F)F)cc(C(F)(F)F)c1,.,.,-3,.,.,.,.
COc1cc(OC)cc(C(=O)/C=C2\Sc3ccccc3N2C)c1,-6,36,6,i,7,.,.
Fc1ccccc1-c1nc(N2CCCCC2)c2ccccc2n1,-9,-1,28*,i,-4,14,7
Cc1cc(N(C)C)ccc1[N+](=O)[O-],-4,2,1,i,3,.,.
CCN(CC)S(=O)(=O)c1cccc(NC(=O)Nc2cccc(C(F)(F)F)c2)c1,-71,-9,24*,i,0,15,26*
Oc1ccc(/C=N/N=C/c2ccc(O)c(O)c2)cc1O,.,-6,51*,i,1,-7,67*
COc1ccc2c(c1)[C@@H](NC(=O)C(F)(F)F)[C@@H]1CCCC[C@]21c1ccccc1,.,.,-5,.,.,.,.
CN(C)/C=N/c1sc2c(c1C(N)=O)CCCC2,7,-4,8,i,-5,.,.
C=CC(=O)NC1CCCCN(CCC)C1=O (stereo not given),.,.,-1,.,.,.,.
C#CCn1c(=NC(=O)c2ccc(S(=O)(=O)N3CCCc4ccccc43)cc2)sc2cc(S(N)(=O)=O)ccc21,-68,8,21*,i,-18,19,23*
CCOC(=O)C(CNc1ccc(O)cc1)NC(=O)c1ccccc1 (stereo not given),.,.,65*,.,.,15,8
COCC(=O)N1CCN(C(=O)C(=O)c2cccc(C(F)(F)F)c2)CC1,.,.,-2,.,.,.,.
O=C1CC(N(CCc2ccccc2)C(=S)Nc2ccccc2)C(=O)N1c1ccc(Br)cc1 (stereo not given),-46,-30,24*,i,4,3,3
CC1=NN(c2cccc(C(=O)O)c2)C(=O)/C1=C\C=C\c1ccco1,2,11,19*,i,95,-10,15
O=C(CSc1nc2ccccc2s1)N/N=C/c1cc([N+](=O)[O-])ccc1O,-12,9,34*,i,15,-11,31*
CCCCc1c(-c2ccccc2OC)ncn1C(C)c1ccccc1 (stereo not given),.,.,-7,.,.,.,.
CCOc1ccccc1NC(=O)C(=O)N/N=C/c1cc(Br)ccc1O,-8,0,28*,i,1,-10,21*
COc1ccccc1NC(=O)NNC(=O)c1ccc2ccccc2c1O,.,10,36*,i,22,-12,25*
